What was measured:
[1] = test system: E. coli strains with A2503C, A2059G or A2059C in the 23S rRNA; assay: MIC against erythromycin-resistant strains with 23S rRNA mutations; assay type: cell-based, Escherichia coli; settings: Table S2 (not available)
Method in brief: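 Broth microdilution in Müller-Hinton broth with E. coli grown at 37°C. Test compounds started at 128 μM and were serially two-fold diluted, then halved again on adding bacteria to 2.5 × 10^4 CFU/well. Plates sealed and incubated overnight at 37°C. MIC taken as the lowest concentration preventing visible growth.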

[2] = target: E. coli ribosomes on H-ns-PPP mRNA (Escherichia coli, UniProt P60723); assay: Toeprinting assay in fully reconstituted in vitro translation system; assay type: biochemical; settings: 1-100 μM peptide, 100 μM thiostrepton; 15 min 37°C

Row | SMILES | Change in MIC with 23S rRNA mutations versus wildtype (in words) [1] | Toeprint result (in words) [2]
1 | CC[C@H]1OC(=O)[C@H](C)[C@@H](O[C@H]2C[C@@](C)(OC)[C@@H](O)[C@H](C)O2)[C@H](C)[C@@H](O[C@@H]2O[C@H](C)C[C@H](N(C)C)[C@H]2O)[C@](C)(O)C[C@@H](C)C(=O)[C@H](C)[C@@H](O)[C@]1(C)O [erythromycin] | increased MIC | 
2 | C=C(NC(=O)C(=C)NC(=O)c1csc(C2=N[C@@H]3c4csc(n4)[C@H]4NC(=O)c5csc(n5)[C@H]([C@](C)(O)[C@@H](C)O)NC(=O)[C@H]5CSC(=N5)/C(=C/C)NC(=O)[C@H]([C@@H](C)O)NC(=O)c5csc(n5)[C@]3(CC2)NC(=O)[C@H](C)NC(=O)C(=C)NC(=O)[C@H](C)NC(=O)[C@H]([C@@H](C)CC)N[C@@H]2C=Cc3c([C@H](C)O)cc(nc3[C@H]2O)C(=O)O[C@@H]4C)n1)C(N)=O [thiostrepton] |  | ribosomes can initiate at the AUG start codon but cannot translate further

— PMC6219704 (Cell chemical biology, 2018)
